Results as given in ChEMBL document CHEMBL4028872, “Structure-Activity Relationship, Pharmacological Characterization, and Molecular Modeling of Noncompetitive Inhibitors of the Betaine/γ-Aminobutyric Acid Transporter 1 (BGT1)” (J Med Chem, 2017).
Values after ≈ are worked out from the molar mass of the structure shown.

Legend:
[1] = Solubility of compound in pH 7.4 phosphate buffer after 24 hrs by HPLC-UV method; type: physicochemical
[2] = target: T1, Sodium- and chloride-dependent GABA transporter 1 (Mus musculus, UniProt P31648); assay: Inhibition of mouse GAT1 expressed in HEK293 cells assessed as reduction in [3H]GABA uptake after 3 mins by scintillation counting method; type: cell-based
How it was run: (§1)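 HEK293 lines stably expressing a single mouse GAT subtype, kept under blasticidin-S (5 µg/mL) selection. Cells were assayed about 24 h after plating with 30 nM [3H]GABA plus varying compound concentrations for 3 min at 37 °C in HBSS buffered with 20 mM HEPES (1 mM CaCl2, 1 mM MgCl2, pH 7.4). Cells were washed ice-cold and radioactivity counted. IC50 came from sigmoidal variable-slope fits.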

GABA transporter 2 [3] = target: T2, GABA transporter 2 (Mus musculus, UniProt P31651); assay: Inhibition of mouse BGT1 expressed in HEK293 cells assessed as reduction in [3H]GABA uptake after 3 mins by scintillation counting method; type: cell-based; how it was run: as §1
T2 sequence (P31651 whole entry): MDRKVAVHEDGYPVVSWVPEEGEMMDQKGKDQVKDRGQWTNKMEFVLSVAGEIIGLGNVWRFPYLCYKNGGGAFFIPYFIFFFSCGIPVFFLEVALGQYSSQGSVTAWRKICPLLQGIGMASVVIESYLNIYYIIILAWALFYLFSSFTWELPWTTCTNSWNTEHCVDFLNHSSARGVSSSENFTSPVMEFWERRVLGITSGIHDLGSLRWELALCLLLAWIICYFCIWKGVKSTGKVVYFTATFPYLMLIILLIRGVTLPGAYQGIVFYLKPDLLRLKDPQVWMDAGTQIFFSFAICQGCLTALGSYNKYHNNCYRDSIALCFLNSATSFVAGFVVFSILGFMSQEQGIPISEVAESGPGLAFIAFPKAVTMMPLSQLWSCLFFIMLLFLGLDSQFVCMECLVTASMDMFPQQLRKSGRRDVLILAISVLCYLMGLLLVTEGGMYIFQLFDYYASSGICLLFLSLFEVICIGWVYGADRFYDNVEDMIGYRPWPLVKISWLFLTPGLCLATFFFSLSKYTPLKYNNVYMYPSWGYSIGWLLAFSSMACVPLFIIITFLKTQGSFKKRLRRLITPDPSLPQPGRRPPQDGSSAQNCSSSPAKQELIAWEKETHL

GABA transporter 3 [4] = target: T3, GABA transporter 3 (Mus musculus, UniProt P31649); assay: Inhibition of mouse GAT2 expressed in HEK293 cells assessed as reduction in [3H]GABA uptake after 3 mins by scintillation counting method; type: cell-based
T3 sequence (P31649 whole entry): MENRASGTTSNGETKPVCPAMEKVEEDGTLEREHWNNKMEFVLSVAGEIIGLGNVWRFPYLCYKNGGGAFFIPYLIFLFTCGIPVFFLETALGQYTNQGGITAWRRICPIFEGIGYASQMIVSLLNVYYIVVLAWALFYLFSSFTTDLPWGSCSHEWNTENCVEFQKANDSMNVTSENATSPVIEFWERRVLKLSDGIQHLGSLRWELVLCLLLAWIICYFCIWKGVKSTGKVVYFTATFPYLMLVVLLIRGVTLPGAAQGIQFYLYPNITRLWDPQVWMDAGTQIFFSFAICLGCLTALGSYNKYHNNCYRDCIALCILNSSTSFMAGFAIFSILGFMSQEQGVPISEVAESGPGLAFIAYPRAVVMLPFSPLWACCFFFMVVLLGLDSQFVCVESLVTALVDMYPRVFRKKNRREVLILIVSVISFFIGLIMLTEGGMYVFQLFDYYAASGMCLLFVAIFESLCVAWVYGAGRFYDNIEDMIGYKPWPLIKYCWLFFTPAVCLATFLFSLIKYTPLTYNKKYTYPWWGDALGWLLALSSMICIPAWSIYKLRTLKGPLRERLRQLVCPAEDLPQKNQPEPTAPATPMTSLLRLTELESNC
How it was run: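 HEK293 cells stably expressing mouse GAT2 were kept under blasticidin-S (5 µg/mL) selection. Ice-cold washes preceded scintillation counting. IC50 came from a variable-slope sigmoidal fit.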

[5] = target: Sodium- and chloride-dependent GABA transporter 3 (Homo sapiens, UniProt P48066, L314Q); assay: Inhibition of human GAT3 L314Q mutant expresses in tsA201 cells assessed as reduction in [3H]GABA uptake after 3 mins by scintillation counting method; type: cell-based
Chain of Sodium- and chloride-dependent GABA transporter 3 (Homo sapiens, UniProt P48066, L314Q) (P48066 whole entry L314Q): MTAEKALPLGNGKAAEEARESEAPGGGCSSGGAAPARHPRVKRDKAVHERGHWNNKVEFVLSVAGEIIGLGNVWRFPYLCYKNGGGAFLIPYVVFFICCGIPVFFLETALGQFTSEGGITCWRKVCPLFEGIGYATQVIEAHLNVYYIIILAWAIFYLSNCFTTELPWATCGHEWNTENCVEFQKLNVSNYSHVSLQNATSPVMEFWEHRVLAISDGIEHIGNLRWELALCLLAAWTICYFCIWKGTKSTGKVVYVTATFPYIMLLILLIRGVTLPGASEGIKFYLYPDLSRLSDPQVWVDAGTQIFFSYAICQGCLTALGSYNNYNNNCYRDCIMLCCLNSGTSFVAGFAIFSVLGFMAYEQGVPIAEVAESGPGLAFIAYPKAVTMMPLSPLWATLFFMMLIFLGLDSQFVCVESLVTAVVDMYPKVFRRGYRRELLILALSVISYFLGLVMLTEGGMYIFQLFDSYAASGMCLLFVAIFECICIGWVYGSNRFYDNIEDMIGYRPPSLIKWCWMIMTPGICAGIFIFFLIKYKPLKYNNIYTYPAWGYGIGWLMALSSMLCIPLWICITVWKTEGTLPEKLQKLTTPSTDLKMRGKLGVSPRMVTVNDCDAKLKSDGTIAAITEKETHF
How it was run: (§2)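 Site-directed mutant transporters transiently transfected (PolyFect) into tsA201 cells, plated and used about 24 h later. Cells were washed with HBSS containing 20 mM HEPES, 1 mM CaCl2 and 1 mM MgCl2, pH 7.4. Uptake of 30 nM [3H]GABA was run with varied inhibitor concentrations for 3 min at 37 °C, then three ice-cold washes and scintillation counting. IC50 was taken from variable-slope sigmoidal fits. Triplicates, at least three independent experiments.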

[6] = target: Sodium- and chloride-dependent GABA transporter 3 (Homo sapiens, UniProt P48066, S468Y); assay: Inhibition of human GAT3 S468Y mutant expresses in tsA201 cells assessed as reduction in [3H]GABA uptake after 3 mins by scintillation counting method; type: cell-based; how it was run: as §2
Chain of Sodium- and chloride-dependent GABA transporter 3 (Homo sapiens, UniProt P48066, S468Y) (P48066 whole entry S468Y): as the sequence (P48066 whole entry L314Q) above, with Q314L, S468Y counted along it

[7] = target: T1, Sodium- and chloride-dependent GABA transporter 1; assay: Inhibition of mouse GAT1 expressed in hamster BHK cells assessed as reduction in [3H]GABA uptake after 3 mins by scintillation counting method; type: cell-based; conditions: read-out: Ki(app)
GABA transporter 3 [8] = target: T3, GABA transporter 3; assay: Inhibition of mouse GAT2 expressed in hamster BHK cells assessed as reduction in [3H]GABA uptake after 3 mins by scintillation counting method; type: cell-based; conditions: read-out: Ki(app)
GABA transporter 2 [9] = target: T2, GABA transporter 2; assay: Inhibition of mouse BGT1 expressed in hamster BHK cells assessed as reduction in [3H]GABA uptake after 3 mins by scintillation counting method; type: cell-based; conditions: read-out: Ki(app)

Structure (SMILES)	solubility at 24 h [1] [µg/mL]	IC50 [2] [µM]	IC50 (GABA transporter 2 [3]; read-out: IC50) [µM]	IC50 (GABA transporter 3 [4]) [µM]	IC50 [5] [µM]	IC50 [6] [µM]	Ki [7] [µM]	Ki (GABA transporter 3 [8]) [µM]	Ki (GABA transporter 2 [9]) [µM]	IC50 (GABA transporter 2 [3]) [µM]
O=C(NC1CCN(Cc2ccccc2)CC1)c1c(Cl)cc(Cl)cc1Cl	40 (≈ 101 µM)	> 1000	11	1700	–	–	–	–	–	–
NCCCC(=O)O [GAMMA-AMINOBUTYRIC ACID]	–	–	–	–	4	1	–	–	–	–
COc1ccccc1C1(O)CCN(CCCn2c3ccccc3c3ccccc32)CC1	–	–	–	–	–	–	19	41	1.4	–
COc1cccc(CN2CCC(NC(=O)c3ccc(Cl)nc3Cl)CC2)c1	240 (≈ 609 µM)	> 300	115	> 300	–	–	–	–	–	–
O=C(NC1CCN(Cc2cccc(C(F)(F)F)c2)CC1)c1ccc(Cl)cc1Cl	3 (≈ 6.96 µM)	> 1000	51	> 1000	–	–	–	–	–	–
CCOc1cccc(CN2CCC(NC(=O)c3ccc(Cl)nc3Cl)CC2)c1	130 (≈ 318 µM)	> 300	111	> 300	–	–	–	–	–	111
